In assay [1] the test system is Anas sp. Nature of the assay: Concentration required to reduce the viral DNA in infected cells to 50% of untreated infected controls of Hepatitis B virus in primary duck hepatocyte (DHBV) cultures. It is filed as functional. A digest of the protocol: (§1)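 Primary hepatocytes from 9–14 day old ducklings persistently infected with DHBV, in L-15 with 5% FBS plus antibiotics. Compound was serially diluted and added in triplicate from day 2, with medium changed every second day to day 12; cells were harvested day 14. Viral DNA was measured by 32P-probe dot-blot and phosphorimaging, and EC50 was taken as 50% reduction versus untreated infected cells.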

Assay [2] concerns Anas sp. The assay is described as follows: In vitro antiviral activity against Hepatitis B virus in primary duck hepatocyte (DHBV) cultures and expressed as percent inhibition of viral DNA at 10 ug/mL. It is filed as functional. Summed up: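 DHBV-infected primary duck hepatocytes in L-15 with 5% FBS were treated at 10 µg/mL final in triplicate from day 2 to day 12, with medium changed every second day, and harvested day 14. DNA was extracted and dot-blot hybridized with a 32P DHBV probe, then quantified by phosphorimaging. % inhibition = (untreated − treated)×100/untreated, averaged over triplicates.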

The subject of assay [3] is HFF. Nature of the assay: Cytotoxic concentration required to reduce the uptake of neutral red stain by uninfected cell monolayers to 50% of untreated uninfected human foreskin fibroblasts (HFF). Type of assay: functional. Summed up: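 Neutral red uptake was measured in uninfected human foreskin fibroblast monolayers after 7 days of exposure. CC50 is 50% of untreated uninfected cells; ">" means 50% was not reached at the highest concentration tested.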

Assay [4] deals with HFF. The assay is described as follows: Concentration required to reduce the proliferation of HFF (human foreskin fibroblasts) cells to 50% of untreated controls. Type of assay: functional, cell-based.
The subject of another assay is Vero. The assay is described as follows: Cytotoxic concentration required to reduce the viability of Vero cells as determined by MTT assay. Type of assay: functional. The following applies: Chlorocebus sabaeus. Summed up: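 Vero cells were seeded at 2.5 × 10^4 per well and attached for 6–8 h. They were then exposed for 3 days at 37 °C to 200–1.5 µg/mL, with a DMSO control. MTT was added for 4 h, solubilized overnight, and absorbance read at 560–650 nm. CC50 is 50% viability of untreated control.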

The nature of assay [5]: Concentration required to reduce the proliferation of PHA stimulated human peripheral blood T lymphocytes to 50% of untreated PHA stimulated control. It is filed as functional. Summed up: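 Nylon-wool-enriched T cells from normal donor buffy coats, 2 × 10^5 per well in serum-free AIM V, were stimulated with PHA at 1 µg/mL final. Compounds from DMSO stock were tested in triplicate from 50 µg/mL in serial dilutions. After 3–4 days at 37 °C, cells were pulsed with [3H]thymidine 1 µCi/well for 18 h and counted by scintillation. Counts were compared with DMSO-matched PHA controls.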

A further assay deals with Daudi. The assay is described as follows: Concentration required to reduce the proliferation of Daudi cells to 50% of untreated controls. It is filed as functional, cell-based. The following applies: Homo sapiens. Summed up:
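Daudi cells were grown in suspension, so no trypsin detachment was used. CC50 is the concentration reducing proliferation to 50% of untreated controls.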

The subject of assay [6] is Anas sp. Nature of the assay: Concentration required to reduce the viral DNA in infected cells to 50% of untreated infected controls of Hepatitis B virus in primary duck hepatocyte (DHBV) cultures. Type of assay: functional, organism-based. A digest of the protocol: as §1

In brackets after ≈: the same amount, converted by molar mass. Some results are limits rather than exact numbers.

The values that follow come from ChEMBL document CHEMBL1135408, “Design and synthesis of novel 5-substituted acyclic pyrimidine nucleosides as potent and selective inhibitors of hepatitis B virus” (J Med Chem, 2002).

What is called EC50 is the midpoint of the concentration-response curve. Higher therefore signals lower potency in that assay. As a reminder, the inhibition is the relative decrease from the control value, in per cent. What is called CC50 is the concentration at which the toxic effect on the cells reaches its halfway point. Usually IC50 stands for the midpoint of a concentration-inhibition curve. Read a low IC50 as higher potency.

For the compound `CC(N=[N+]=[N-])c1cn(COCCO)c(=O)[nH]c1=O` (stereo not given), the EC50 in the assay with Anas sp. [1] is over 10 µg/mL.

The compound `CC(N=[N+]=[N-])c1cn(CCC(CO)CO)c(=O)[nH]c1=O` (stereo not given) returned an EC50 in the assay with Anas sp. [1] of 0.1 µg/mL (≈ 0.353 µM).

`C=C(N=[N+]=[N-])c1cn(COCCO)c(=O)[nH]c1=O` had an inhibition at 10 µg/mL in the assay on Anas sp. [2] of 84%. Also, the half-maximal cytotoxic concentration (CC50) in the assay with HFF [3] and in the assay on Vero was over 100 µg/mL in each case. In addition, the figures for the IC50 (in the assay on HFF [4]; in assay [5]; in the assay on Daudi) were over 100 µg/mL, over 50 µg/mL and over 50 µg/mL, respectively. In addition, in the assay on Anas sp. [1], the EC50 came out at 0.01 µg/mL (≈ 0.0395 µM).

Turning to `C=C(N=[N+]=[N-])c1cn(CCC(CO)CO)c(=O)[nH]c1=O`, in the assay with Anas sp. [2], the inhibition at 10 µg/mL is 93%. Also, the CC50 in the assay on HFF [3] is over 100 µg/mL; in the assay on Vero, over 200 µg/mL. For the same compound, the results for the IC50 (in the assay with HFF [4]; in assay [5]; in the assay on Daudi) were over 100 µg/mL, over 50 µg/mL and over 50 µg/mL, respectively. Also, in the assay on Anas sp. [1], the EC50 was determined as 0.01 µg/mL (≈ 0.0356 µM).

Regarding `C=C(N=[N+]=[N-])c1cn(COC(CO)CO)c(=O)[nH]c1=O`, in the assay on Anas sp. [2], at 10 µg/mL the inhibition was 86%. Further, the CC50 was over 100 µg/mL in the assay with HFF [3] and over 200 µg/mL with Vero. Further, the figures for the IC50 (with HFF [4]; in assay [5]; with Daudi) were 100 µg/mL (≈ 353 µM), over 50 µg/mL and over 50 µg/mL, respectively. This compound also displayed an EC50 in the assay on Anas sp. [1] of 0.01 µg/mL (≈ 0.0353 µM).

In the case of `CC(N=[N+]=[N-])c1cn(COC(CO)CO)c(=O)[nH]c1=O` (stereo not given), it took 1 µg/mL (≈ 3.51 µM) to reach a half-maximal effect in the assay on Anas sp. [1] (EC50).

For the compound `Nc1nc2c(ncn2COC(CO)CO)c(=O)[nH]1` [GANCICLOVIR], a half-maximal effect in the assay with Anas sp. [1] (EC50) was put at 1.5 µg/mL (≈ 5.88 µM).

In the case of `Nc1ccn([C@@H]2CS[C@H](CO)O2)c(=O)n1` [LAMIVUDINE], the inhibition at 10 µg/mL in the assay on Anas sp. [2] turned out to be 96%. Besides, the CC50 with Vero was over 100 µg/mL. This compound registered a half-maximal inhibitory concentration (IC50) in assay [5] of over 50 µg/mL. Further, in the assay with Anas sp. [1], the EC50 was found to be 0.01 µg/mL (≈ 0.0436 µM).

`Nc1nc(O)c2ncn(CCC(CO)CO)c2n1` [PENCICLOVIR] returned an EC50 in the assay with Anas sp. [6] of 0.3 µg/mL (≈ 1.18 µM).
